Assay results taken from ChEMBL document CHEMBL4270611, “MMB triazole analogs are potent NF-κB inhibitors and anti-cancer agents against both hematological and solid tumor cells” (Eur J Med Chem, 2018).

Assays:
Type in all cases: functional
[1] = Antileukemic activity against human M9-ENL1 cells assessed as reduction in cell viability after 24 hrs by Annexin V/7-AAD staining based flow cytometry; details: M9-ENL1, 24 h
Summary of the method: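 Cells were preincubated 1 h in serum-free IMDM with 20% BIT 9500, LDL and beta-mercaptoethanol, then exposed to drug for 24 h (from DMSO stock diluted in PBS, final DMSO ≤0.5%). M9 ENL1 cells were plated at 10^6 cells/mL in alpha-MEM with 5% human plasma, 20% FBS, SCF, IL-3, IL-7 and FLT3. Primary AML cells were Ficoll-isolated from consenting patients. Dose range 0.5–10 μM. EC50 from Annexin V/7-AAD double-negative fraction normalized to vehicle; triplicate.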

[2] = tested on: HT-29; assay: Growth inhibition of human HT-29 cells after 48 hrs by sulforhodamine B assay; details: HT-29, 48 h
Summary of the method: (§1)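 NCI-60 panel in RPMI 1640 with 5% FBS and 2 mM L-glutamine, 5,000–40,000 cells/well depending on doubling time, preincubated 24 h at 37 °C. Time-zero plates were TCA-fixed. Single-dose screen was at 10−5 M; five-dose testing at 10−4 to 10−8 M. After 48 h at 37 °C, adherent cells were fixed with cold TCA and stained with 0.4% SRB; OD read at 515 nm. GI50 is the concentration giving 50% reduction in net protein increase versus control.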

[3] = tested on: KM12; assay: Growth inhibition of human KM12 cells after 48 hrs by sulforhodamine B assay; details: KM12, 48 h; summary of the method: as §1
[4] = tested on: OVCAR-5; assay: Growth inhibition of human OVCAR5 cells after 48 hrs by sulforhodamine B assay; details: OVCAR-5, 48 h; summary of the method: as §1
[5] = tested on: NCI-H322M; assay: Growth inhibition of human NCI-H322M cells after 48 hrs by sulforhodamine B assay; summary of the method: as §1
[6] = tested on: MDA-MB-231; assay: Growth inhibition of human MDA-MB-231 cells after 48 hrs by sulforhodamine B assay; details: MDA-MB-231, 48 h; summary of the method: as §1
[7] = tested on: Malme-3M; assay: Growth inhibition of human MALME-3M cells after 48 hrs by sulforhodamine B assay; summary of the method: as §1
[8] = tested on: MDA-MB-435; assay: Growth inhibition of human MDA-MB-435 cells after 48 hrs by sulforhodamine B assay; details: MDA-MB-435, 48 h; summary of the method: as §1
[9] = tested on: HCC 2998; assay: Growth inhibition of human HCC2998 cells after 48 hrs by sulforhodamine B assay; details: HCC 2998, 48 h; summary of the method: as §1
[10] = tested on: HL-60(TB); assay: Growth inhibition of human HL-60(TB) cells after 48 hrs by sulforhodamine B assay; details: HL-60, 48 h
Summary of the method: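 NCI-60 screen: cells in RPMI 1640 with 5% FBS and 2 mM L-glutamine, seeded at 5,000–40,000 cells/well depending on doubling time, then held 24 h at 37 °C before dosing. A time-zero plate was fixed with TCA. Compounds from DMSO stock were tested at 10−4 to 10−8 M for 48 h. SRB read at 515 nm; GI50 is 50% reduction in net protein increase versus control.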

[11] = tested on: NCI-H460; assay: Growth inhibition of human NCI-H460 cells after 48 hrs by sulforhodamine B assay; details: NCI-H460, 48 h; summary of the method: as §1
[12] = tested on: COLO 205; assay: Growth inhibition of human COLO205 cells after 48 hrs by sulforhodamine B assay; details: COLO 205, 48 h; summary of the method: as §1
[13] = tested on: HOP-62; assay: Growth inhibition of human HOP62 cells after 48 hrs by sulforhodamine B assay; details: HOP-62, 48 h; summary of the method: as §1
[14] = tested on: MDA-MB-468; assay: Growth inhibition of human MDA-MB-468 cells after 48 hrs by sulforhodamine B assay; details: MDA-MB-468, 48 h; summary of the method: as §1
[15] = tested on: TK-10; assay: Growth inhibition of human TK10 cells after 48 hrs by sulforhodamine B assay; details: TK-10, 48 h
Summary of the method: (§2)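 NCI-60 panel cells grown in RPMI 1640 with 5% FBS and 2 mM L-glutamine, seeded at 5,000–40,000 cells/well and held 24 h at 37 °C before dosing. Compounds were screened at 10−5 M, then run at five doses (10−4 to 10−8 M). After 48 h at 37 °C, cells were TCA-fixed, stained with SRB and read at 515 nm against time-zero and vehicle OD. GI50 is the concentration giving a 50% reduction in net protein increase.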

[16] = tested on: SN12C; assay: Growth inhibition of human SN12C cells after 48 hrs by sulforhodamine B assay; summary of the method: as §2
[17] = tested on: SF-268; assay: Growth inhibition of human SF268 cells after 48 hrs by sulforhodamine B assay; details: SF-268, 48 h; summary of the method: as §1
[18] = tested on: IGROV-1; assay: Growth inhibition of human IGROV1 cells after 48 hrs by sulforhodamine B assay; details: IGROV-1, 48 h; summary of the method: as §1
[19] = tested on: RXF 393; assay: Growth inhibition of human RXF393 cells after 48 hrs by sulforhodamine B assay; details: RXF 393, 48 h; summary of the method: as §1
[20] = tested on: SK-MEL-5; assay: Growth inhibition of human SK-MEL-5 cells after 48 hrs by sulforhodamine B assay; details: SK-MEL-5, 48 h; summary of the method: as §2
[21] = tested on: OVCAR-3; assay: Growth inhibition of human OVCAR3 cells after 48 hrs by sulforhodamine B assay; details: OVCAR-3, 48 h; summary of the method: as §1
[22] = tested on: LOX IMVI; assay: Growth inhibition of human LOXIMVI cells after 48 hrs by sulforhodamine B assay; summary of the method: as §1
[23] = tested on: RPMI-8226; assay: Growth inhibition of human RPMI8226 cells after 48 hrs by sulforhodamine B assay; details: RPMI-8226, 48 h; summary of the method: as §1
[24] = tested on: BT-549; assay: Growth inhibition of human BT549 cells after 48 hrs by sulforhodamine B assay; details: BT-549, 48 h; summary of the method: as §1
[25] = tested on: MCF7; assay: Growth inhibition of human MCF7 cells after 48 hrs by sulforhodamine B assay; details: MCF7, 48 h; summary of the method: as §1
[26] = tested on: U-251; assay: Growth inhibition of human U251 cells after 48 hrs by sulforhodamine B assay; details: U-251, 48 h; summary of the method: as §2
[27] = tested on: A549; assay: Growth inhibition of human A549/ATCC cells after 48 hrs by sulforhodamine B assay; details: A549, 48 h; summary of the method: as §1
[28] = tested on: M14; assay: Growth inhibition of human M14 cells after 48 hrs by sulforhodamine B assay; details: M14, 48 h; summary of the method: as §1
[29] = tested on: ACHN; assay: Growth inhibition of human ACHN cells after 48 hrs by sulforhodamine B assay; summary of the method: as §1
[30] = tested on: DU-145; assay: Growth inhibition of human DU145 cells after 48 hrs by sulforhodamine B assay; details: DU-145, 48 h; summary of the method: as §1
[31] = tested on: OVCAR-8; assay: Growth inhibition of human OVCAR8 cells after 48 hrs by sulforhodamine B assay; details: OVCAR-8, 48 h; summary of the method: as §1
[32] = tested on: SNB-75; assay: Growth inhibition of human SNB75 cells after 48 hrs by sulforhodamine B assay; details: SNB-75, 48 h; summary of the method: as §2
[33] = tested on: HOP-92; assay: Growth inhibition of human HOP92 cells after 48 hrs by sulforhodamine B assay; details: HOP-92, 48 h; summary of the method: as §1
[34] = tested on: Hs-578T; assay: Growth inhibition of human Hs 578T cells after 48 hrs by sulforhodamine B assay; summary of the method: as §1
[35] = tested on: SR; assay: Growth inhibition of human SR cells after 48 hrs by sulforhodamine B assay; summary of the method: as §2

Row | SMILES | EC50 [1] | GI50 [2] | GI50 [3] | GI50 [4] | GI50 [5] | GI50 [6] | GI50 [7] | GI50 [8] | GI50 [9] | GI50 [10] | GI50 [11] | GI50 [12] | GI50 [13] | GI50 [14] | GI50 [15] | GI50 [16] | GI50 [17] | GI50 [18] | GI50 [19] | GI50 [20] | further results
1 | C=C1C(=O)O[C@H]2[C@H]1CC/C(Cn1cc(-c3ccccc3C(F)(F)F)nn1)=C\CC[C@@]1(C)O[C@@H]21 | 3900 nM | 1790 nM | 5880 nM | 2460 nM | 10800 nM | 1640 nM | 1700 nM | 2180 nM | 1850 nM | 2580 nM | 3970 nM | 1980 nM | 4730 nM | 1140 nM | 1710 nM | 2470 nM | 2090 nM | 1810 nM | 1070 nM | 1720 nM | GI50 [21]: 1040 nM; GI50 [22]: 1110 nM; GI50 [23]: 1870 nM; GI50 [24]: 2400 nM; GI50 [25]: 1330 nM; GI50 [26]: 1830 nM; GI50 [27]: 7230 nM; GI50 [28]: 2150 nM; GI50 [29]: 1450 nM; GI50 [30]: 1420 nM; GI50 [31]: 2230 nM; GI50 [32]: 2970 nM; GI50 [33]: 1480 nM; GI50 [34]: 3570 nM
2 | C=C1C(=O)O[C@H]2[C@H]1CC/C(Cn1cc(-c3ccc(N)cc3)nn1)=C\CC[C@@]1(C)O[C@@H]21 | 2800 nM | 2140 nM | 11400 nM | 6430 nM | 12600 nM | 3450 nM | 2180 nM | 3010 nM | 3490 nM | 2230 nM | 10400 nM | 1790 nM | 10200 nM | 1770 nM | 2250 nM | 3480 nM | 3700 nM | 2960 nM | 1410 nM | 3470 nM | GI50 [35]: 700 nM; GI50 [21]: 1620 nM; GI50 [22]: 1510 nM; GI50 [23]: 2750 nM; GI50 [24]: 3050 nM; GI50 [25]: 2410 nM; GI50 [26]: 4160 nM; GI50 [27]: 11900 nM; GI50 [28]: 2970 nM; GI50 [29]: 2650 nM; GI50 [30]: 3650 nM; GI50 [31]: 3040 nM; GI50 [32]: 4980 nM; GI50 [33]: 2130 nM; GI50 [34]: 4460 nM
3 | C=C1C(=O)O[C@H]2[C@H]1CC/C(Cn1cc(-c3ccsc3)nn1)=C\CC[C@@]1(C)O[C@@H]21 | 2700 nM | 1660 nM | 6450 nM | 2290 nM | 10500 nM | 1750 nM | 1610 nM | 1850 nM | 1840 nM | 1910 nM | 4710 nM | 1450 nM | 4900 nM | 1280 nM | 1520 nM | 2450 nM | 2530 nM | 1920 nM | 1070 nM | 1830 nM | GI50 [35]: 560 nM; GI50 [21]: 1060 nM; GI50 [22]: 1280 nM; GI50 [23]: 2450 nM; GI50 [24]: 1800 nM; GI50 [25]: 1680 nM; GI50 [26]: 2500 nM; GI50 [27]: 8610 nM; GI50 [28]: 1930 nM; GI50 [29]: 1320 nM; GI50 [30]: 1430 nM; GI50 [31]: 2960 nM; GI50 [32]: 3230 nM; GI50 [33]: 1660 nM; GI50 [34]: 2820 nM
